Read-outs that look alike come from different tables or passages of the source.
Columns and labels:
[1] = system: THLE-2 cells (no enzyme, Ad-Null); experiment: TeamChip metabolism-induced toxicity assay, no enzyme control; type: cell-based; conditions: Homo sapiens, read-out: IC50, No enzyme
[2] = system: CYP2C9 (expressed drug-metabolizing enzyme); experiment: TeamChip metabolism-induced toxicity assay, CYP2C9; type: cell-based; conditions: human
[3] = system: CYP2D6 (expressed drug-metabolizing enzyme); experiment: TeamChip metabolism-induced toxicity assay, CYP2D6; type: cell-based; conditions: human
[4] = system: CYP3A4 (expressed drug-metabolizing enzyme); experiment: TeamChip metabolism-induced toxicity assay, CYP3A4; type: cell-based; conditions: human, IC50, CYP3A4, Ad-CYP3A4 15 MOI; compound 48 h; n = 4
[5] = system: CYP1A2 (expressed drug-metabolizing enzyme); experiment: TeamChip metabolism-induced toxicity assay, CYP1A2; type: cell-based; conditions: human
[6] = system: UGT1A4 (expressed metabolising enzyme); experiment: TeamChip metabolism-induced toxicity assay, UGT1A4; type: cell-based; conditions: human, IC50, UGT1A4, Ad-UGT1A4 15 MOI; compound 48 h; n = 4
[7] = system: P450 Mix: CYP2C9, CYP2D6, CYP3A4, CYP1A2, CYP2E1 (expressed); experiment: TeamChip metabolism-induced toxicity assay, P450 Mix; type: cell-based; conditions: human
[8] = system: All Mix: CYP2C9, CYP2D6, CYP3A4, CYP1A2, CYP2E1, UGT1A4 (expressed); experiment: TeamChip metabolism-induced toxicity assay, All Mix; type: cell-based; conditions: human
[9] = system: CYP2E1 (expressed drug-metabolizing enzyme); experiment: TeamChip metabolism-induced toxicity assay, CYP2E1; type: cell-based; conditions: human
Outline: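 THLE-2 cells in Matrigel spotted onto micropillars at 4°C, held 18 h at 37°C, transduced 1 d with recombinant adenovirus carrying the enzyme gene (Ad-Null as no-enzyme control). Then exposed 2 d to test compound in BEGM. Washed twice in DPBS, Live/Dead stained 1 h in the dark, chip scanned.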

[10] = system: HepaRG cells in 2D culture; conditions: read-out: IC50, HepaRG cells in 2D culture; cited from earlier work
[11] = system: HepaRG cells in 3D culture; conditions: read-out: IC50, HepaRG cells in 3D culture; cited from earlier work
THLE-2 cells [12] = experiment: Apoptosis assay; type: cell-based, human; conditions: THLE-2 cells on the TeamChip
THLE-2 cells [13] = experiment: Intracellular GSH assay on the TeamChip; type: cell-based, human; conditions: exposed to 5 μM ketoconazole, at varying concentrations of acetaminophen
Outline: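 THLE-2 cells in Matrigel spots on a micropillar chip, transduced with 15 MOI Ad-CYP3A4 or Ad-Null (control) for 1 d. Then exposed for 48 h to varying test compound with 5 μM CYP3A4 inhibitor. Washed twice in DPBS, stained 20 min in the dark with thiol green dye (intracellular GSH kit), chip scanned, GSH quantified; n = 3.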

Row | intracellular GSH concentrations in CYP3A4-expressing THLE-2 cells (THLE-2 cells [13]) | Compound | IC50 ([1]; 48 h) [µM] | IC50 ([1]; THLE-2, 48 h) [µM] | IC50 at 48 h [2] [µM] | IC50 at 48 h [3] [µM] | IC50 at 48 h [4] [µM] | IC50 at 48 h [5] [µM] | IC50 at 48 h [6] [µM] | IC50 at 48 h [7] [µM] | IC50 at 48 h [8] [µM] | IC50 at 2 d [9] [µM] | IC50 [10] [µM] | IC50 [11] [µM] | number of apoptotic cells (THLE-2 cells [12])
1 | – | CC(=O)Nc1ccc(O)cc1 [Acetaminophen, acetaminophen] | 1500 ± 63 | 1400 ± 250 | 930 ± 41 | 1100 ± 71 | […] | 820 ± 21 | 2100 ± 52 | 240 ± 74 | 640 ± 100 | 180 | 26300 | 2700 | –
2 | – | Nc1c(CC(=O)O)cccc1C(=O)c1ccc(Br)cc1 [Bromfenac, bromfenac] | 210 ± 17 | 190 ± 12 | 120 ± 6 | 170 ± 39 | […] | 190 ± 37 | 210 ± 14 | 220 ± 24 | […] | – | – | – | –
3 | – | COc1cccc2c1C(=O)c1c(O)c3c(c(O)c1C2=O)C[C@@](O)(C(=O)CO)C[C@@H]3O[C@H]1C[C@H](N)[C@H](O)[C@H](C)O1 [Doxorubicin, doxorubicin] | – | – | – | – | – | – | – | – | – | – | – | – | increased the number of apoptotic cells in a dose-dependent manner
4 | – | CC(C)C(=O)Nc1ccc([N+](=O)[O-])c(C(F)(F)F)c1 [Flutamide, flutamide] | 45 ± 1.6 | 37 ± 9.7 | 25 ± 4.8 | 27 ± 5.1 | […] | 18 ± 0.5 | 38 ± 1.8 | 18 ± 4.1 | 17 ± 1.1 | – | – | – | –
5 | – | CN1CCN(CCCN2c3ccccc3Sc3ccc(C(F)(F)F)cc32)CC1 [Trifluoperazine, trifluoperazine] | 75 ± 11 | 80 ± 9.4 | 75 ± 12 | 69 ± 9.3 | 110 ± 7.3 | 120 ± 5.1 | 100 ± 12 | 53 ± 13 | 110 ± 10 | – | – | – | –
6 | – | Cc1c(C)c2c(c(C)c1O)CCC(C)(COc1ccc(CC3SC(=O)NC3=O)cc1)O2 (centres unmarked) [Troglitazone, troglitazone] | 110 ± 15 | […] | 50 ± 4.9 | 77 ± 4.2 | […] | 39 ± 6.6 | 150 ± 11 | 51 ± 4.3 | 62 ± 2.9 | – | – | – | –
7 | unchanged | CC(=O)N1CCN(c2ccc(OCC3COC(Cn4ccnc4)(c4ccc(Cl)cc4Cl)O3)cc2)CC1 (centres unmarked) [ketoconazole] | – | – | – | – | – | – | – | – | – | – | – | – | –

From PMC4132844 (Nature communications, 2014)
